Source: ChEMBL document CHEMBL1687738, “Effect of Candida glabrata FKS1 and FKS2 mutations on echinocandin sensitivity and kinetics of 1,3-beta-D-glucan synthase: implication for the existing susceptibility breakpoint” (Antimicrob Agents Chemother, 2009)
In brackets after ≈: the same amount, converted by molar mass. Starred links: 1 amine or outer side, 2 acyl side, 3 side chain; linkers in the order of their positions; H or OH if unused. Positions of bridges follow the written chain, without caps; N, C: chain ends. Non-standard residues stand in square brackets, D forms with d. Residues, ends and D or L forms follow the SMILES beside them. *: point of attachment. hTyr(3S-OH,4S-OH,3'-OSO3H) = N[C@H](C(=O)O)[C@H](O)[C@@H](O)c1ccc(O)c(OS(=O)(=O)O)c1; pTerphenylCO(4''-OnC5H11) = CCCCCOc1ccc(-c2ccc(-c3ccc(C(=O)*)cc3)cc2)cc1; Orn(4R-OH,5R-OH) = O=C([C@H](C[C@@H](O)[C@@H](O)N[*:3])N[*:1])[*:2]; hTyr(3S-OH,4S-OH) = N[C@H](C(=O)O)[C@H](O)[C@@H](O)c1ccc(O)cc1; Pro(3S-OH,4S-Me) = C[C@H]1CN[C@H](C(=O)O)[C@H]1O; X1 = CCCCCOc1ccc(-c2cc(-c3ccc(C(=O)*)cc3)no2)cc1; Gln(3R-OH) = NC(=O)C[C@@H](O)[C@H](N)C(=O)O; Hyp = O=C(O)[C@@H]1C[C@@H](O)CN1

Experiments:
Nakaseomyces glabratus [1] = experiment: Antifungal activity against Candida glabrata isolate 21900 expressing Fks1p D632G mutant and wild type Fks2p by CLSI method; format: functional
Nakaseomyces glabratus [2] = experiment: Antifungal activity against Candida glabrata isolate 41026 expressing wild type Fks1p and Fks2p F659S mutant by CLSI method; format: functional
Procedure, shortened: (§1)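 Broth microdilution MIC per CLSI M27-A3 in RPMI 1640 medium without serum. Caspofungin and micafungin stocks in sterile water; anidulafungin stock in 100% DMSO; stocks kept at −86°C.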

1,3-beta-glucan synthase [3] = target: 1,3-beta-glucan synthase (Candida glabrata, UniProt F5BCZ9, D666G); experiment: Inhibition of Candida glabrata isolate 41400 1,3-beta-D-glucan synthase wild type Fks1p/Fks2p D666G mutant; set-up: species or system Nakaseomyces glabratus
Procedure, shortened: (§2)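 Cells grown in YPD broth at 35°C with vigorous shaking to early stationary phase. Membrane protein extracted and glucan synthase partially purified by product entrapment. Filtration polymerization assay measured [3H]glucose incorporation into product, started by adding enzyme. Echinocandin serial dilutions spanned 0.01–10,000 ng/ml, with 1% DMSO controls for anidulafungin. IC50 from variable-slope sigmoidal fit.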

1,3-beta-glucan synthase [4] = target: 1,3-beta-glucan synthase (Candida glabrata, UniProt F5BCZ9, F659V); experiment: Inhibition of Candida glabrata isolate 234 1,3-beta-D-glucan synthase wild type Fks1p/Fks2p F659V mutant; set-up: species or system Nakaseomyces glabratus; procedure, shortened: as §2
Nakaseomyces glabratus [5] = experiment: Antifungal activity against Candida glabrata isolate 218 expressing wild type Fks1p and Fks2p by CLSI method; format: functional; procedure, shortened: as §1
Nakaseomyces glabratus [6] = experiment: Antifungal activity against Candida glabrata isolate 42031 expressing wild type Fks1p and Fks2p D666E mutant by CLSI method in presence of 50% human serum; format: functional
Procedure, shortened: (§3)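 Broth microdilution MIC per CLSI M27-A3 in RPMI 1640 supplemented with 50% serum. Caspofungin and micafungin stocks in sterile water; anidulafungin stock in 100% DMSO; stocks kept at −86°C.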

Nakaseomyces glabratus [7] = experiment: Antifungal activity against Candida glabrata isolate 3830 expressing wild type Fks1p and Fks2p S663P mutant by CLSI method; format: functional; procedure, shortened: as §1
Nakaseomyces glabratus [8] = experiment: Antifungal activity against Candida glabrata isolate 51916 expressing wild type Fks1p and Fks2p P667T mutant by CLSI method; format: functional; procedure, shortened: as §1
[9] = Inhibition of Candida glabrata ATCC 90030 wild type 1,3-beta-D-glucan synthase; set-up: species or system Nakaseomyces glabratus; procedure, shortened: as §2
Nakaseomyces glabratus [10] = experiment: Antifungal activity against Candida glabrata isolate 5416 expressing wild type Fks1p and Fks2p W1375L mutant by CLSI method in presence of 50% human serum; format: functional; procedure, shortened: as §3
Nakaseomyces glabratus [11] = experiment: Antifungal activity against Candida glabrata isolate 42971 expressing Fks1p D632Y mutant and Fks2p R1377STOP mutant by CLSI method in presence of 50% human serum; format: functional; procedure, shortened: as §3
Nakaseomyces glabratus [12] = experiment: Antifungal activity against Candida glabrata ATCC 90030 expressing wild type Fks1p and Fks2p by CLSI method; format: functional
Procedure, shortened: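 Broth microdilution MIC per CLSI M27-A3 in RPMI 1640 medium, also run in RPMI 1640 with 50% serum. Wild-type control strain. Caspofungin and micafungin dissolved in sterile distilled water and anidulafungin in 100% DMSO; stock solutions stored at −86°C. Geometric means used to compare MICs.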

Nakaseomyces glabratus [13] = experiment: Antifungal activity against Candida glabrata isolate 42031 expressing wild type Fks1p and Fks2p D666E mutant by CLSI method; format: functional; procedure, shortened: as §1
Nakaseomyces glabratus [14] = experiment: Antifungal activity against Candida glabrata isolate 42971 expressing Fks1p D632Y mutant and Fks2p R1377STOP mutant by CLSI method; format: functional; procedure, shortened: as §1

1,3-beta-glucan synthase (Candida glabrata, UniProt F5BCZ9, F659V), sequence (F5BCZ9 entry or part of it F659V): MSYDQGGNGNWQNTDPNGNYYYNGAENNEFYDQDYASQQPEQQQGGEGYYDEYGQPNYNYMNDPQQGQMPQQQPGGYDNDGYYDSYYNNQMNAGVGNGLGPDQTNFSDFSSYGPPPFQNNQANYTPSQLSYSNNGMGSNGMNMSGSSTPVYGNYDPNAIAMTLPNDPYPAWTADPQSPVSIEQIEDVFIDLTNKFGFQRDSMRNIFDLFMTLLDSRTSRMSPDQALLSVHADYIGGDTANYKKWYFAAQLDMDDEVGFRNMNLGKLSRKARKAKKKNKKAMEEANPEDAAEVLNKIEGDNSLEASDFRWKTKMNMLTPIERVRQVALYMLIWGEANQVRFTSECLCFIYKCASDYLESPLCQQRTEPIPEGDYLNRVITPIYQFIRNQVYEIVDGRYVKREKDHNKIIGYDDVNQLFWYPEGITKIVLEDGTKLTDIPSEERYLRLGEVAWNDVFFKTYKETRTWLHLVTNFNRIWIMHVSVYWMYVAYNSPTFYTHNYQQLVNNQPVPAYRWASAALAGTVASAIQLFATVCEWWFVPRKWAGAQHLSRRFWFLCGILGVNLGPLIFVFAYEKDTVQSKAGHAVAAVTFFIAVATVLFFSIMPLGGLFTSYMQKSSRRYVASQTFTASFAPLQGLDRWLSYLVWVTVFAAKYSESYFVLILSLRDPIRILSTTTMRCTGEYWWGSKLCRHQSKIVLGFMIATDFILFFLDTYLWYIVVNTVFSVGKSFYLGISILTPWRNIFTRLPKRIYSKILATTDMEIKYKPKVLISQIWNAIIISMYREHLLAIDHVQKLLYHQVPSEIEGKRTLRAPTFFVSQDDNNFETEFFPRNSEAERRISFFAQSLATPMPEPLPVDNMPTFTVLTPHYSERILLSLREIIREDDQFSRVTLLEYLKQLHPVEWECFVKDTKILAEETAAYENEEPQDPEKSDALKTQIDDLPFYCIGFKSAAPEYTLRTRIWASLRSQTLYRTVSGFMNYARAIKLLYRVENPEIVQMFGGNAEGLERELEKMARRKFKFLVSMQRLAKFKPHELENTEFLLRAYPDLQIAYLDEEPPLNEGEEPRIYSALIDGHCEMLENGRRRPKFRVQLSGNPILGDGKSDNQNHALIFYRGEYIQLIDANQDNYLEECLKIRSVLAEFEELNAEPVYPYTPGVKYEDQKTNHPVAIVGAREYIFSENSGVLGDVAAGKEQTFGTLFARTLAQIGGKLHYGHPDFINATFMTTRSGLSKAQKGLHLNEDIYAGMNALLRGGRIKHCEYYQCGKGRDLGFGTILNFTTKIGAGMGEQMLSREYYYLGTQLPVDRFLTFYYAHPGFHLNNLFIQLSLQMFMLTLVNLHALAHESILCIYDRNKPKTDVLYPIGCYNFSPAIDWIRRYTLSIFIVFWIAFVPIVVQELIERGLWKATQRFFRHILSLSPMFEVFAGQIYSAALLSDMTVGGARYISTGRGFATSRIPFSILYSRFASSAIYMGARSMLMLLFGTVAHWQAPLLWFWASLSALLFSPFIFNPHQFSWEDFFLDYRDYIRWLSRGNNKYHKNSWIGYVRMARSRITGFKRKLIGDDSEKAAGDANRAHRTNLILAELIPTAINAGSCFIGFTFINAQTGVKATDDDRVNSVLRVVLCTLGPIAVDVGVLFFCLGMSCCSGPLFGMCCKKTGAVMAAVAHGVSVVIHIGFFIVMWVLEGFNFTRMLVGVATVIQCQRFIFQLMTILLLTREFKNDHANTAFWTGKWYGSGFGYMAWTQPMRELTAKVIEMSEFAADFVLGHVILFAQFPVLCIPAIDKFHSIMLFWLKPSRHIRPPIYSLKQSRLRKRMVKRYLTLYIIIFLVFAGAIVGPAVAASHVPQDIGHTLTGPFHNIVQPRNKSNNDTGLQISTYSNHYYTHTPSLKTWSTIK
1,3-beta-glucan synthase (Candida glabrata, UniProt F5BCZ9, D666G), sequence (F5BCZ9 entry or part of it D666G): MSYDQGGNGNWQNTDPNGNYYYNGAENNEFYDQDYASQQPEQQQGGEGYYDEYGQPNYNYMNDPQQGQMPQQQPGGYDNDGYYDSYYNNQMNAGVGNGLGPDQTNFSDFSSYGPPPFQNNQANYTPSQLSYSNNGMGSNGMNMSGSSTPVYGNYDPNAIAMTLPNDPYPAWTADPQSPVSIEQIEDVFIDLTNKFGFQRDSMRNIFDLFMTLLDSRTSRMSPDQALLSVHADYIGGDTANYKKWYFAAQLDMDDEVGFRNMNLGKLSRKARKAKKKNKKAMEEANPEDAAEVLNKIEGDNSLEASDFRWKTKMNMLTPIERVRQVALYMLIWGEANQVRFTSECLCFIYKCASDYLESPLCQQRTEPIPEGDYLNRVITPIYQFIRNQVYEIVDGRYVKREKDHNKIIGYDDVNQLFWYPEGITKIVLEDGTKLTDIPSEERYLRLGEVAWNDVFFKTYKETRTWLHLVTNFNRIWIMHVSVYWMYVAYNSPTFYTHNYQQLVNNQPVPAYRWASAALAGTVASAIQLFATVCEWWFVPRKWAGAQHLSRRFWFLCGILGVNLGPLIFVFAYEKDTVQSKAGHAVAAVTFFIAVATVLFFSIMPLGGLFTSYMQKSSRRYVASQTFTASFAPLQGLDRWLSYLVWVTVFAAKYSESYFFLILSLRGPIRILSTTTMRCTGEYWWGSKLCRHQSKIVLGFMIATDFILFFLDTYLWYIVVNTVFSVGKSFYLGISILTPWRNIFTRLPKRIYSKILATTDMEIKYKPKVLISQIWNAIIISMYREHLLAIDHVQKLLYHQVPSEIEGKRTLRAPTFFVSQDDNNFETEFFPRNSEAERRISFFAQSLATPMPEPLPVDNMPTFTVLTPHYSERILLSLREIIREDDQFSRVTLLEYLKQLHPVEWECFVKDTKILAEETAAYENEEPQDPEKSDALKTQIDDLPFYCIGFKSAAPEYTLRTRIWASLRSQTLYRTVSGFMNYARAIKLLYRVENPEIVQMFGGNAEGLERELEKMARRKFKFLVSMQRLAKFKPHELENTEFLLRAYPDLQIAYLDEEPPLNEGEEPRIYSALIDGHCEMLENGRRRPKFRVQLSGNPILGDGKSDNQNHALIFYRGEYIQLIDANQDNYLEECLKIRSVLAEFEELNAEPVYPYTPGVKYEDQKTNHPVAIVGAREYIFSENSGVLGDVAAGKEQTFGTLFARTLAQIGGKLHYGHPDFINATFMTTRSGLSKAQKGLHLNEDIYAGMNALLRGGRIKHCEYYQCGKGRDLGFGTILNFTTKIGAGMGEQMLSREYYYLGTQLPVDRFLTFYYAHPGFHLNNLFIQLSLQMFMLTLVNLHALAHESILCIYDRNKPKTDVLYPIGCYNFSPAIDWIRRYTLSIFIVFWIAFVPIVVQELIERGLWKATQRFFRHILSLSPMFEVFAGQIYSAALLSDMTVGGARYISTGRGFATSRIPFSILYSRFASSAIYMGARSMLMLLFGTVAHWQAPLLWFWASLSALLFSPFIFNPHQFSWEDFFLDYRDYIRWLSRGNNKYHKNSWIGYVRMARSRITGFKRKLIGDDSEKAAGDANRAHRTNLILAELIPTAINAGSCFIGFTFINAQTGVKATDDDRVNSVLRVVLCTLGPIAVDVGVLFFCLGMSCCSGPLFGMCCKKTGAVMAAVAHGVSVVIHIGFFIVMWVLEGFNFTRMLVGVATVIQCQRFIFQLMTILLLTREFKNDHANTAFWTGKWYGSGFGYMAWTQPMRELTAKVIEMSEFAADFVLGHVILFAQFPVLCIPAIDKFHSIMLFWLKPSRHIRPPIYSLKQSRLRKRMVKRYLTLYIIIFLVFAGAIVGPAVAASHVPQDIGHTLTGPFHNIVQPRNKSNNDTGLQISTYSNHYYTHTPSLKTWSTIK

SMILES | MIC (Nakaseomyces glabratus [1]) | MIC (Nakaseomyces glabratus [2]) | IC50 (1,3-beta-glucan synthase [3]) | IC50 (1,3-beta-glucan synthase [4]) | MIC (Nakaseomyces glabratus [5]) | MIC (Nakaseomyces glabratus [6]) | MIC (Nakaseomyces glabratus [7]) | MIC (Nakaseomyces glabratus [8]) | IC50 [9] | MIC (Nakaseomyces glabratus [10]) | MIC (Nakaseomyces glabratus [11]) | MIC (Nakaseomyces glabratus [12]) | MIC (Nakaseomyces glabratus [13]) | MIC (Nakaseomyces glabratus [14])
CCCCCOc1ccc(-c2ccc(-c3ccc(C(=O)N[C@H]4C[C@@H](O)[C@@H](O)NC(=O)[C@@H]5[C@@H](O)[C@@H](C)CN5C(=O)[C@H]([C@@H](C)O)NC(=O)[C@H]([C@H](O)[C@@H](O)c5ccc(O)cc5)NC(=O)[C@@H]5C[C@@H](O)CN5C(=O)[C@H]([C@@H](C)O)NC4=O)cc3)cc2)cc1 [ANIDULAFUNGIN] ({pTerphenylCO(4''-OnC5H11)}-[Orn(4R-OH,5R-OH)]T[Hyp][hTyr(3S-OH,4S-OH)]T[Pro(3S-OH,4S-Me)]; lactam 1-C) | 1 µg/mL (≈ 0.877 µM) | 4 µg/mL (≈ 3.51 µM) | 154 nM | 75.9 nM | 0.06 µg/mL (≈ 0.0526 µM) | 4 µg/mL | 1 µg/mL (≈ 0.877 µM) | 1.59 µg/mL (≈ 1.39 µM) | 0.00191 µg/mL (≈ 0.00168 µM) | 4 µg/mL | 8 µg/mL | 0.06 µg/mL (≈ 0.0526 µM) | 1 µg/mL (≈ 0.877 µM) | 4 µg/mL (≈ 3.51 µM)
CC[C@H](C)C[C@H](C)CCCCCCCCC(=O)N[C@H]1C[C@@H](O)[C@@H](NCCN)NC(=O)[C@@H]2[C@@H](O)CCN2C(=O)[C@H]([C@H](O)CCN)NC(=O)[C@H]([C@H](O)[C@@H](O)c2ccc(O)cc2)NC(=O)[C@@H]2C[C@@H](O)CN2C(=O)[C@H]([C@@H](C)O)NC1=O [CASPOFUNGIN] | 4 µg/mL (≈ 3.66 µM) | 16 µg/mL (≈ 14.6 µM) | 463 nM | 105 nM | 0.12 µg/mL (≈ 0.11 µM) | 8 µg/mL | 16 µg/mL (≈ 14.6 µM) | 2 µg/mL (≈ 1.83 µM) | 0.00192 µg/mL (≈ 0.00176 µM) | 8 µg/mL | 8 µg/mL | 0.06 µg/mL (≈ 0.0549 µM) | 4 µg/mL (≈ 3.66 µM) | 8 µg/mL (≈ 7.32 µM)
CCCCCOc1ccc(-c2cc(-c3ccc(C(=O)N[C@H]4C[C@@H](O)[C@@H](O)NC(=O)[C@@H]5[C@@H](O)[C@@H](C)CN5C(=O)[C@H]([C@H](O)CC(N)=O)NC(=O)[C@H]([C@H](O)[C@@H](O)c5ccc(O)c(OS(=O)(=O)O)c5)NC(=O)[C@@H]5C[C@@H](O)CN5C(=O)[C@H]([C@@H](C)O)NC4=O)cc3)no2)cc1 [MICAFUNGIN] (X1-[Orn(4R-OH,5R-OH)]T[Hyp][hTyr(3S-OH,4S-OH,3'-OSO3H)][Gln(3R-OH)][Pro(3S-OH,4S-Me)]; lactam 1-C) | 0.5 µg/mL (≈ 0.394 µM) | 4 µg/mL (≈ 3.15 µM) | 79.2 nM | 89.3 nM | 0.12 µg/mL (≈ 0.0945 µM) | 4 µg/mL | 1 µg/mL (≈ 0.787 µM) | 0.4 µg/mL (≈ 0.315 µM) | 0.00071 µg/mL (≈ 0.000559 µM) | 2 µg/mL | 8 µg/mL | 0.03 µg/mL (≈ 0.0236 µM) | 0.25 µg/mL (≈ 0.197 µM) | 1 µg/mL (≈ 0.787 µM)
